Assay results: ChEMBL document CHEMBL1127684, “Enkephalin analogs as systemically active antinociceptive agents: O- and N-alkylated derivatives of the dipeptide amide L-2,6-dimethyltyrosyl-N-(3-phenylpropyl)-D-alaninamide” (J Med Chem, 1994)
pIC50: −log10 of the molar value. Calls of active or inactive are those of the source. The rule behind the calls is not given here.

Experiments:
Mus musculus [1] = test: Effective dose administered subcutaneously in mouse writhing assay; No significant inhibition at 10 mg/kg, the highest dose tested; type: functional, organism-based; set-up: dose 10 mg/kg
Method in brief: (§1)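 Mouse phenylbenzoquinone-induced abdominal stretch (writhing) assay with subcutaneous dosing. […] 10 mg/kg was the highest dose tested.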

Mu-type opioid receptor [2] = biological target: T1, Mu-type opioid receptor (Rattus norvegicus, UniProt P33535); test: Affinity for mu opioid receptor was measured by displacement of tritiated DAMGO from rat brain membranes; type: cell membranes, Membrane
Method in brief: (§2)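 Forebrain membranes from male Sprague-Dawley rats (150–300 g, cerebellum and hindbrain removed), washed and preincubated 1 h at 25 °C. Binding run in triplicate at 37 °C in 50 mM Tris/HCl pH 7.4, ~1 mg/mL protein, [3H]DAMGO 2.0 nM, with varying compound concentrations. Nonspecific binding defined with 10 μM levorphanol. IC50 taken from log-logit plots of concentration vs percent displacement.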

[3] = biological target: T2, Delta-type opioid receptor (Rattus norvegicus, UniProt P33533); test: Displacement of [3H]DSLET from rat brain membrane delta opioid receptor
Method in brief: as §2, with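 “[3H]DSLET 1.0” for “[3H]DAMGO 2.0”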

Mus musculus [4] = test: Effective dose administered intragastricly in mouse writhing assay; No significant inhibition at 10 mg/kg, the highest dose tested; type: functional, organism-based; set-up: dose 10 mg/kg
Mus musculus [5] = test: Effective dose administered subcutaneously in mouse writhing assay; type: functional; method in brief: as §1
Opioid receptor = Opioid receptor (Rattus norvegicus, UniProt P33533+P34975+P33535); test: Affinity for the opioid receptor by displacement of tritiated naloxone from rat brain membranes.; type: cell membranes, Membrane
Method in brief: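 Rat brain membranes with the cerebellum removed. Competition against [3H]naloxone as a nonselective opioid label, with the radioligand at or near its Kd. Reported as IC50 (nM).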

Mus musculus [6] = test: Effective dose administered intragastricly in mouse writhing assay; type: functional; settings: po
Mu-type opioid receptor [7] = biological target: T1, Mu-type opioid receptor; test: Inhibitory concentration was evaluated against mu opioid receptor by the displacement of tritiated DAMGO from rat brain membranes; type: cell membranes, Membrane; method in brief: as §2
[8] = biological target: Kappa-type opioid receptor (Rattus norvegicus, UniProt P34975); test: Inhibitory concentration was evaluated against kappa opioid receptor by displacement of tritiated U-69593 from rat brain membranes; type: cell membranes, Membrane
[9] = biological target: T2, Delta-type opioid receptor; test: (§3) Inhibitory concentration was evaluated against delta opioid receptor by the displacement of tritiated DSLET from rat brain membranes; type: cell membranes, Membrane
Method in brief: as §2, with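 “[3H]DSLET 1.0” for “[3H]DAMGO 2.0”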

[10] = biological target: T2, Delta-type opioid receptor; test: as §3; type: functional, cell membranes, Membrane
Method in brief: as §2, with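 “[3H]DSLET 1.0” for “[3H]DAMGO 2.0”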

Mus musculus [11] = test: Effective dose administered subcutaneously in mouse writhing assay; not significant; type: functional, organism-based; method in brief: as §1
[12] = Mus musculus, sc, read-out: ED50

Chain of Kappa-type opioid receptor (P34975 whole entry): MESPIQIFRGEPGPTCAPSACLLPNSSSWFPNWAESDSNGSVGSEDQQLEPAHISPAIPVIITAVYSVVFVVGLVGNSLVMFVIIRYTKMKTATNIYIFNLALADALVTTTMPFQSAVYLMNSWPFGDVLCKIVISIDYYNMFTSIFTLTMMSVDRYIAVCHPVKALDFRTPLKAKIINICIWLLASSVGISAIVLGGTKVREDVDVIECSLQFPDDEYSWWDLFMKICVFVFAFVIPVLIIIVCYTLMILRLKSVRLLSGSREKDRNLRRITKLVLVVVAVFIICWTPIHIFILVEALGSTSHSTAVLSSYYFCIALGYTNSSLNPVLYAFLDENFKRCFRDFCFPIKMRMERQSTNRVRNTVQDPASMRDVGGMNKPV
T1 sequence (P33535 whole entry): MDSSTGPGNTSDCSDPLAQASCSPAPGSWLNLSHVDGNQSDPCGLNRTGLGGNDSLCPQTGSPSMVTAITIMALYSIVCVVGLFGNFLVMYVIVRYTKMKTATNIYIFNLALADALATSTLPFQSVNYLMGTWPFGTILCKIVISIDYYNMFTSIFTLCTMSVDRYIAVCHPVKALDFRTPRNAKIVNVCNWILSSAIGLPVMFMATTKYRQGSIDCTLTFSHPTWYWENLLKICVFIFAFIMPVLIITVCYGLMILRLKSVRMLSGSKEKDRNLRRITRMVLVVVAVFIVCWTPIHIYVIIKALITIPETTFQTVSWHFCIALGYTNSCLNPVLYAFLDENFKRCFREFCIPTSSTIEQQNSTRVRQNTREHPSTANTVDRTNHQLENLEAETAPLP
T2 sequence (P33533 whole entry): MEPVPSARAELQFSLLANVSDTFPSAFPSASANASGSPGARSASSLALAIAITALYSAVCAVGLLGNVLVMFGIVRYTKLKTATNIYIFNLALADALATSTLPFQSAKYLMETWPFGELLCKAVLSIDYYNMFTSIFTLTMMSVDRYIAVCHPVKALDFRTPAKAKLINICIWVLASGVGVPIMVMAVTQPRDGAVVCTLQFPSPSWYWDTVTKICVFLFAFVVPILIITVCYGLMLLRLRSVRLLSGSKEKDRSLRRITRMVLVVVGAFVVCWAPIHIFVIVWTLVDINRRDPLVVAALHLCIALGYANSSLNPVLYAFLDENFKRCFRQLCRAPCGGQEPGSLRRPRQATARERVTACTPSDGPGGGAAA

Row | SMILES | ED50 (Mus musculus [1]) | pIC50 (Mu-type opioid receptor [2]) | pIC50 [3] | ED50 (Mus musculus [4]) | ED50 (Mus musculus [5]; [12]) | IC50 (Opioid receptor) | ED50 (Mus musculus [6]) | also measured
1 | Cc1cc(OCc2ccc(C(=O)O)cc2)cc(C)c1CC(N)C(=O)N[C@H](C)C(=O)NCCCc1ccccc1 (some centres not stated) | inactive | 7.91 | 6.05 | inactive |  |  |  | 
2 | Cc1cc(O)cc(C)c1C[C@H](N)C(=O)N(CC1CC1)[C@H](C)C(=O)NCCCc1ccccc1 (stereo in doubt; 18b) [listing 1 of 2 here] |  |  |  | inactive |  |  |  | 
3 | CNC(Cc1c(C)cc(OCc2ccccc2)cc1C)C(=O)N[C@H](C)C(=O)NCCCc1ccccc1 (some centres not stated) |  |  |  | inactive | ~10 mg/kg | 53 nM |  | 
4 | Cc1cc(OCc2ccc(C#N)cc2)cc(C)c1CC(N)C(=O)N[C@H](C)C(=O)NCCCc1ccccc1 (some centres not stated) | inactive | 7.54 | < 6.00 | inactive |  | 17 nM |  | 
5 | Cc1cc(OCc2ccccc2)cc(C)c1C[C@@H](N)C(=O)N[C@H](C)C(=O)NCCCc1ccccc1 |  |  |  |  | 2.3 mg/kg | 22 nM | 12.9 mg/kg | pIC50 (Mu-type opioid receptor [7]): 7.35; pIC50 [8]: 4.76; pIC50 [9]: 5.74
6 | Cc1ccccc1COc1cc(C)c(CC(N)C(=O)N[C@H](C)C(=O)NCCCc2ccccc2)c(C)c1 (some centres not stated) | inactive |  |  | inactive |  |  |  | 
7 | Cc1cc(O)cc(C)c1C[C@H](N)C(=O)N(CC1CC1)[C@H](C)C(=O)NCCCc1ccccc1 (stereo in doubt; 18c) [listing 1 of 2 here] | inactive |  |  | inactive |  |  |  | 
8 | Cc1cc(OCc2ccc(C(=O)O)cc2)cc(C)c1C[C@H](N)C(=O)N[C@H](C)C(=O)NCCCc1ccccc1 | inactive |  |  | inactive |  | 83 nM |  | 
9 | Cc1cc(O)cc(C)c1CC(N)C(=O)N[C@H](C)C(=O)N(C)CCCc1ccccc1 (some centres not stated) | inactive |  |  | inactive |  | 300 nM |  | 
10 | Cc1cc(OCc2ccc(F)cc2)cc(C)c1CC(N)C(=O)N[C@H](C)C(=O)NCCCc1ccccc1 (some centres not stated) |  | 7.76 | 6.41 | inactive | 2.7 mg/kg | 18 nM |  | pIC50 (Mu-type opioid receptor [7]): 8.06; pIC50 [8]: 4.97; pIC50 [10]: 6.43
11 | CN[C@H](Cc1c(C)cc(O)cc1C)C(=O)N[C@H](C)C(=O)NCCCc1ccccc1 | inactive |  |  | inactive |  | 1800 nM |  | 
12 | Cc1cc(OCc2ccc([N+](=O)[O-])cc2)cc(C)c1CC(N)C(=O)N[C@H](C)C(=O)NCCCc1ccccc1 (some centres not stated) |  | 8.46 | 6.90 |  | 2.3 mg/kg | 2.9 nM | 6.8 mg/kg | 
13 | Cc1cc(O)cc(C)c1CC(N)C(=O)N(CC1CC1)[C@H](C)C(=O)NCCCc1ccccc1 (some centres not stated) |  |  |  | inactive | 2.4 mg/kg | 10 nM |  | 
14 | COc1cc(C)c(CC(N)C(=O)N[C@H](C)C(=O)NCCCc2ccccc2)c(C)c1 (some centres not stated) |  |  |  |  | 4.3 mg/kg | 290 nM | 2.3 mg/kg | 
15 | C=CCOc1cc(C)c(CC(N)C(=O)N[C@H](C)C(=O)NCCCc2ccccc2)c(C)c1 (some centres not stated) |  |  | 6.22 |  | 12.4 mg/kg |  | 14.9 mg/kg | 
16 | Cc1cc(O)cc(C)c1CC(N)C(=O)N[C@H](C)C(=O)NCCCc1ccccc1 (some centres not stated) |  | 9.70 | 8.07 |  | 0.5 mg/kg | 0.1 nM | 2 mg/kg | pIC50 (Mu-type opioid receptor [7]): 9.89; pIC50 [8]: 6.66; pIC50 [9]: 8.02
17 | COc1cc(C)c(C[C@H](N)C(=O)N[C@H](C)C(=O)NCCCc2ccccc2)c(C)c1 (stereo in doubt; 20c) |  |  |  |  |  | 420 nM | 2.7 mg/kg | ED50 (Mus musculus [5]): 3.5 mg/kg
18 | C=CCN(C(=O)C(N)Cc1c(C)cc(O)cc1C)[C@H](C)C(=O)NCCCc1ccccc1 (some centres not stated) |  |  |  | inactive | 0.7 mg/kg | 1.3 nM |  | 
19 | Cc1cc(O)cc(C)c1C[C@H](N)C(=O)N(C)[C@H](C)C(=O)NCCCc1ccccc1 |  | 10.00 | 8.36 |  | 0.07 mg/kg |  | 3.1 mg/kg | pIC50 (Mu-type opioid receptor [7]): 9.70; pIC50 [8]: 6.50; pIC50 [9]: 8.10
20 | CN[C@@H](Cc1c(C)cc(O)cc1C)C(=O)N[C@H](C)C(=O)NCCCc1ccccc1 | inactive |  |  | inactive |  | 140 nM |  | 
21 | C=CCN(C(=O)[C@@H](N)Cc1c(C)cc(O)cc1C)[C@H](C)C(=O)NCCCc1ccccc1 |  |  |  | inactive |  | 280 nM |  | ED50 (Mus musculus [11]): inactive
22 | CCOc1cc(C)c(CC(N)C(=O)N[C@H](C)C(=O)NCCCc2ccccc2)c(C)c1 (some centres not stated) | inactive |  |  | inactive |  | 130 nM |  | 
23 | Cc1cc(O)cc(C)c1C[C@H](N)C(=O)N(CC1CC1)[C@H](C)C(=O)NCCCc1ccccc1 (stereo in doubt; 18b) [listing 2 of 2 here] |  | 9.40 | 8.03 |  | 0.5 mg/kg |  |  | pIC50 (Mu-type opioid receptor [7]): 9.30; pIC50 [8]: 6.00; pIC50 [9]: 8.00
24 | COc1cc(C)c(C[C@H](N)C(=O)N[C@H](C)C(=O)NCCCc2ccccc2)c(C)c1 (stereo in doubt; 20b) [listing 1 of 2 here] |  |  |  | inactive |  |  |  | 
25 | Cc1cc(O)cc(C)c1CC(C)(N)C(=O)N[C@H](C)C(=O)NCCCc1ccccc1 (some centres not stated) |  | 8.70 | 7.19 |  | 3 mg/kg | 150 nM | 3.7 mg/kg | pIC50 (Mu-type opioid receptor [7]): 8.96; pIC50 [8]: 5.86; pIC50 [9]: 6.91
26 | Cc1cc(O)cc(C)c1C[C@H](N)C(=O)N(CC1CC1)[C@H](C)C(=O)NCCCc1ccccc1 (stereo in doubt; 18c) [listing 2 of 2 here] |  | 7.63 | 6.39 |  |  |  |  | 
27 | Cc1cc(O)cc(C)c1CC(N)C(=O)N(C)[C@H](C)C(=O)NCCCc1ccccc1 (some centres not stated) |  |  |  |  | 1.7 mg/kg | 0.6 nM | 1.3 mg/kg | 
28 | Cc1cc(OCc2ccc(C(C)(C)C)cc2)cc(C)c1CC(N)C(=O)N[C@H](C)C(=O)NCCCc1ccccc1 (some centres not stated) | inactive |  |  | inactive |  | 0.5 nM |  | 
29 | COc1cc(C)c(C[C@H](N)C(=O)N[C@H](C)C(=O)NCCCc2ccccc2)c(C)c1 (stereo in doubt; 20b) [listing 2 of 2 here] |  | 7.24 | < 6.00 |  |  | 50 nM |  | ED50 (Mus musculus [5]): 0.7 mg/kg; pIC50 (Mu-type opioid receptor [7]): 7.49; pIC50 [8]: 4.70; pIC50 [9]: 5.68
30 | Cc1cc(OCc2ccccc2)cc(C)c1C[C@H](N)C(=O)N[C@H](C)C(=O)NCCCc1ccccc1 |  | 8.40 | 7.26 |  | 1.8 mg/kg | 360 nM | 2.4 mg/kg | pIC50 (Mu-type opioid receptor [7]): 9.04; pIC50 [8]: 5.60; pIC50 [9]: 6.88
